The values below come from ChEMBL document CHEMBL1124291, “New actinomycin D analogues as superior chemotherapeutic agents against primary and advanced colon tumors and colon xenografts in nude mice” (J Med Chem, 1988).

The test system of series [1] is B16. As to the kind of experiment: In vivo antitumor activity against B16 melanoma cells at a optimal dose 300 ug/Kg /inj measured as %ILS (%increase life span). The series is classed as functional. The following applies: Mus musculus. An outline of the steps: (§1)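 BDF1 mice in groups of nine were implanted ip on day 0 with 0.2 mL of 1:5 (w/v) B16 melanoma brei; drugs were given ip. Survival is reported as median survival time in days with range, and as %ILS, with survivors counted on day 65 out of total injected.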

For series [2], the system named is B16. As to the kind of experiment: In vivo antitumor activity against B16 melanoma cells at dose 300 ug/Kg /inj measured as Mean survival time (MST). The series is classed as functional, Mus musculus. An outline of the steps:
as §1

Series [3] concerns MC-38. Put plainly: Activity against advanced carcinoma C38 Tumor in CDF1 Mice at dose 2.0 mg/Kg measured as % inhibition of tumor. It is filed as functional. The following applies: Mus musculus.
Series [4] relates to MC-38. Put plainly: Activity against advanced carcinoma C38 Tumor in CDF1 Mice at dose 3.0 mg/Kg measured as % inhibition of tumor. To be noted: Mus musculus. The series is classed as functional.
Series [5] deals with MC-38. Put plainly: Activity against advanced carcinoma C38 Tumor in CDF1 Mice at dose 4.0 mg/Kg measured as % inhibition of tumor. The series is classed as functional. The following applies: Mus musculus.
Series [6] concerns MC-38. As to the kind of experiment: Mean survival time of treated / untreated group x100. (number of over 100-day survivors/number of total mice in the group) at a dose 3.0 mg/kg. The series is classed as functional, Mus musculus. In short, it runs like this:
(§2)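 CDF1 mice were implanted sc on day 0 with colon 38 adenocarcinoma fragments (70 mg) and given iv drug on days 1, 5 and 9. %T/C = median survival of treated / untreated × 100. Number of mice surviving over 100 days / group total is given in parentheses.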

The test system of series [7] is MC-38. Put plainly: Number of toxic deaths/number of mice in a group of non tumored mice treated in parallel with the tumor-bearing mice and observed for 100 days at a dose 2.0 mg/kg; value given as 0/9. The series is classed as functional, Mus musculus. An outline of the steps: (§3)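 Non-tumored CDF1 mice were treated in parallel with colon 38 tumor-bearing mice: iv injections on days 1, 5 and 9, groups of nine. Deaths were counted over 100 days of observation and reported as toxic deaths / mice in group.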

For series [8], the system named is MC-38. Put plainly: Number of toxic deaths/number of mice in a group of non tumored mice treated in parallel with the tumor-bearing mice and observed for 100 days at a dose 3.0 mg/kg; value given as 0/9. The series is classed as functional, Mus musculus. In short, it runs like this:
as §3

Series [9] concerns MC-38. As to the kind of experiment: Number of toxic deaths/number of mice in a group of non tumored mice treated in parallel with the tumor-bearing mice and observed for 100 days at a dose 4.0 mg/kg; value given as 3/9. To be noted: mouse, in vivo, 2400 h. The arrangement: dose 4 mg/kg. The series is classed as toxicity, organism-based. In short, it runs like this:
as §3

Series [10] has as its system MC-38. As to the kind of experiment: Number of toxic deaths/number of mice in a group of non tumored mice treated in parallel with the tumor-bearing mice and observed for 100 days at a dose 5.0 mg/kg; value given as 8/9. The following applies: mouse, in vivo, 2400 h. Also on record: dose 5 mg/kg. The series is classed as toxicity, organism-based. An outline of the steps: as §3

The subject of series [11] is MC-38. Put plainly: Mean survival time of treated / untreated group x100. (number of over 100-day survivors/number of total mice in the group) at a dose 4.0 mg/kg. It is filed as functional, Mus musculus. An outline of the steps: as §2
Series [12] deals with P388. Put plainly: Antitumor activity in P388/S(AMD sensitive) in male BDF1 mice measured as optimal dose.
Series [13] has as its system P388. As to the kind of experiment: Antitumor activity in P388/ADR (adriamycin resistant), in male BDF1 mice measured as optimal dose at dose 2.5-4.5 mg/kg/ inj, ip.

As a reminder, the ILS is how much longer treated animals lived than controls. Higher therefore signals a large benefit in survival. Take `Cc1nc2c(C(=O)N[C@@H]3C(=O)N[C@H](C(C)C)C(=O)N4CCC[C@H]4C(=O)N(C)CC(=O)N(C)[C@@H](C(C)C)C(=O)O[C@@H]3C)c3nc4c(C(=O)N[C@@H]5C(=O)N[C@H](C(C)C)C(=O)N6CCC[C@H]6C(=O)N(C)CC(=O)N(C)[C@@H](C(C)C)C(=O)O[C@@H]5C)c(N)c(=O)c(C)c-4oc3c(C)c2o1`: the ILS at 0.3 mg/kg in the series with B16 [1] stood at 124%. The same molecule showed an MST with B16 [2] of 65.
One may read the inhibition in vivo as how much of the control response was suppressed. As usually defined, the T/C is the ratio of treated to control. `COc1cccc2c1C(=O)c1c(O)c3c(c(O)c1C2=O)C[C@@](O)(C(=O)CO)C[C@@H]3O[C@H]1C[C@H](N)[C@H](O)[C@H](C)O1` [DOXORUBICIN]: 2 mg/kg produced 29% inhibition in vivo with MC-38 [3]. For the same molecule, in the series with MC-38 [4], the inhibition in vivo at 3 mg/kg is 70%. In the series with MC-38 [5], this molecule returned an inhibition in vivo at 4 mg/kg of 93%. The T/C worked out at 98% with MC-38 [6] and 250% in the series on MC-38 [11]. Further, the Toxic deaths in the series with MC-38 [7] stood at 0; in the series on MC-38 [8], 0; in the series on MC-38 [9], 3; with MC-38 [10], 8. The figures for the optimal dose with P388 [12] and in the series with P388 [13] were 3 mg/kg and 3.5 mg/kg, respectively.
